What was measured:
[1] = system: RAW264.7; test: Antiinflammatory activity in mouse RAW264.7 cells assessed as reduction in LPS-induced TNFalpha production by measuring TNFalpha levels at 30 uM pretreated for 1 hr followed by LPS-challenge measured after 20 to 24 hrs by ELISA relative to control; assay type: functional; parameters: scale not given: the % may be the effect or the level left
Outline: (§1)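 RAW 264.7 cells in DMEM with 10% FBS and penicillin/streptomycin, 37 °C, 5% CO2, seeded at 200×10^3 per well in 24-well plates. Media replaced at 24 h. Compound in DMSO (0.5% final) added 2 h later, then LPS 60 ng/ml 1 h after that. Media collected 20–24 h after LPS. 3–4 wells per concentration, expressed as % of DMSO vehicle control (mean ± SE).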

[2] = Cytotoxicity against LPS-induced mouse RAW264.7 cells assessed as cell viability at 30 uM pretreated for 1 hr followed by LPS-challenge measured after 20 to 24 hrs by CellTiter 96 aqueous non-radioactive cell proliferation assay; assay type: cell-based; conditions: LPS-induced RAW264.7 cells, read-out: Activity; outline: as §1
[3] = system: RAW264.7; test: Antiinflammatory activity in mouse RAW264.7 cells assessed as reduction in LPS-induced nitrite production by measuring nitrite levels at 30 uM pretreated for 1 hr followed by LPS-challenge measured after 20 to 24 hrs by Griess assay relative to control; assay type: functional; parameters: scale not given: the % may be the effect or the level left; outline: as §1
[4] = organism: Danio rerio; test: Antiangiogenic activity in 24 hrs post fertilized zebra fish embryo harboring fli1:EGFP assessed as number of intersegmental vessel at 10 ug/ml after 24 hrs by fluorescence microscopic analysis; assay type: functional
Outline: (§2)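 fli1:EGFP transgenic zebrafish embryos, identified by fluorescence, manually dechorionated at 24 h post fertilization and placed in plates with compound diluted in tank water, vehicle controls alongside. After 24 h exposure, embryos anaesthetized with 0.1% tricaine and intersegmental vessels scored for length (µm) and number. Values given as mean ± S.E.M.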

[5] = organism: Danio rerio; test: Antiangiogenic activity in 24 hrs post fertilized zebra fish embryo harboring fli1:EGFP assessed as intersegmental vessel length at 10 ug/ml after 24 hrs by fluorescence microscopic analysis; assay type: functional; outline: as §2
[6] = organism: Danio rerio; test: Antiangiogenic activity in 24 hrs post fertilized zebra fish embryo harboring fli1:EGFP assessed as intersegmental vessel length at 5 ug/ml after 24 hrs by fluorescence microscopic analysis; assay type: functional; outline: as §2
[7] = organism: Danio rerio; test: Toxicity in 24 hrs post fertilized zebra fish embryo harboring fli1:EGFP at >5 ug/ml; assay type: organism-based; conditions: zebrafish, in vivo
[8] = organism: Danio rerio; test: Antiangiogenic activity in 24 hrs post fertilized zebra fish embryo harboring fli1:EGFP assessed as number of intersegmental vessel at 5 ug/ml after 24 hrs by fluorescence microscopic analysis; assay type: functional; outline: as §2
[9] = Solubility of the compound in DMEM media at 30 uM; assay type: physicochemical
[10] = organism: Danio rerio; test: Toxicity in 24 hrs post fertilized zebra fish embryo harboring fli1:EGFP at >50 ug/ml; assay type: organism-based; conditions: zebrafish, in vivo
[11] = organism: Danio rerio; test: Antiangiogenic activity in 24 hrs post fertilized zebra fish embryo harboring fli1:EGFP assessed as intersegmental vessel length after 24 hrs by fluorescence microscopic analysis; assay type: functional, organism-based; outline: as §2

| solubility [9] | Structure (SMILES) | Activity [1] | viability at 30 µM [2] | Activity [3] | Activity [4] | Activity [5] | Activity [6] | Activity [7] | Activity [8] | Activity [10] | Activity [11] |
| --- | --- | --- | --- | --- | --- | --- | --- | --- | --- | --- | --- |
| – | CC(N1Cc2ccccc2C1=O)C12CC3CC(CC(C3)C1)C2 (stereo not drawn) | 55% | 82% | 52% | – | – | – | – | – | – | – |
| – | O=C1c2ccccc2CN1C12CC3CC(CC(O)(C3)C1)C2 | 80% | 98% | 101% | 19.5 | 105.1 um | – | – | – | – | – |
| – | O=C1c2ccccc2CN1C1C2CC3CC(C2)CC1C3 (stereo not drawn) | 58% | 75% | 62% | – | – | – | – | – | – | – |
| – | O=C1c2cccc([N+](=O)[O-])c2CN1CC12CC3CC(CC(C3)C1)C2 | 77% | 92% | 55% | – | – | – | – | – | – | – |
| – | CC(N1Cc2c(cccc2[N+](=O)[O-])C1=S)C12CC3CC(CC(C3)C1)C2 (stereo not drawn) | 96% | 83% | 11.5% | 22 | 86.4 um | – | – | – | – | – |
| – | O=C1c2cccc([N+](=O)[O-])c2CN1C1C2CC3CC(C2)CC1C3 (stereo not drawn) | 65% | 82% | 9.2% | – | – | 48.2 um | Toxic | 14.6 | – | – |
| Insoluble | O=C1c2cccc([N+](=O)[O-])c2CN1C12CC3CC(CC(C3)C1)C2 | 86% | 114% | 40% | – | – | – | – | – | – | – |
| Insoluble | CC(N1Cc2ccccc2C1=S)C12CC3CC(CC(C3)C1)C2 (stereo not drawn) | 90% | 84% | 52% | – | – | – | – | – | – | – |
| – | Nc1cccc2c1CN(C1C3CC4CC(C3)CC1C4)C2=O (stereo not drawn) | 101% | 99% | 72% | 14 | 42.1 um | – | – | – | Toxic | Dose-dependent effect |
| – | O=C1c2cccc([N+](=O)[O-])c2CN1C12CC3CC(CC1C3)C2 | 90% | 92% | 49% | 8.6 | 42.8 um | – | – | – | Toxic | Dose-dependent effect |
| – | O=C1c2ccccc2CN1CC12CC3CC(CC(C3)C1)C2 | 59% | 81% | 50% | 18.2 | 83.1 um | – | – | – | – | – |
| Insoluble | S=C1c2ccccc2CN1C12CC3CC(CC1C3)C2 | 85% | 94% | – | – | – | – | – | – | – | – |
| – | CC(N1Cc2c(cccc2[N+](=O)[O-])C1=O)C12CC3CC(CC(C3)C1)C2 (stereo not drawn) | 72% | 81% | 35% | – | – | – | – | – | – | – |
| – | O=C1c2ccccc2CN1C12CC3CC(CC1C3)C2 | 52% | 74% | – | – | – | – | – | – | – | – |
| – | O=C1c2cccc([N+](=O)[O-])c2CN1C12CC3CC(CC(O)(C3)C1)C2 | 91% | 107% | 94% | – | – | – | – | – | – | – |
